Measurements of several laboratories.
Lines come from different studies, so protocols differ.
CDK3: Cyclin-dependent kinase 3 (CDK3, Homo sapiens, UniProt Q00526)
CDK3 with cyclin E: Cyclin-dependent kinase 3, with cyclin E (CDK3, Homo sapiens, UniProt Q00526)

| SMILES | target | effect on | action | technique | tested at | endpoint | result |
| --- | --- | --- | --- | --- | --- | --- | --- |
| C1=C/COCc2cc(ccc2OCCN2CCCC2)Nc2nccc(n2)-c2cccc(c2)COC/1 | CDK3 | cell-free assay | – | – | 0.1 µM | remaining signal | 100% |
| COc1ccc2oc(-c3ccc4nc(N)oc4c3)c/c(=N\c3ccccc3NC(=O)CCN)c2c1 | CDK3 with cyclin E | binding | – | – | 1 µM | remaining binding | 108% |
| N#Cc1ccc(NC(=O)Nc2ccccc2)cc1 | CDK3 | cell-free assay | – | competition with immobilised ligand | 25 µM | remaining binding | 98% |
| C[C@]1(O)CCCN(c2nc(Nc3ccc(S(=O)(=O)N[C@H]4CC[C@H](CN5CCN(c6ccc(C7CCC(=O)NC7=O)cc6F)CC5)CC4)cc3Cl)ncc2C(F)(F)F)C1 (some centres unmarked) | CDK3 | binding | – | competition with immobilised ligand | 1 µM | remaining binding | 69% |
| CC(C)S(=O)(=O)c1ccc2nccc(Nc3ccc4sc(C5CCCC5)nc4c3)c2c1 | CDK3 with cyclin E | enzyme activity | inhibitor | – | 1 µM | activity vs control | 96.5% |
| CN1CCN(C(=O)c2ccc(NC(=O)Nc3ccc(N(C)c4ccnc(Nc5ccc(CS(C)(=O)=O)cc5)n4)cc3)cc2)CC1 | CDK3 | binding | – | competition with immobilised ligand | 1 µM | remaining binding | 100% |
| C[C@]1(O)CCCN(c2nc(Nc3ccc(S(=O)(=O)N[C@H]4CC[C@H](CN5CCN(c6ccc(C7CCC(=O)NC7=O)cc6F)CC5)CC4)cc3F)ncc2C(F)(F)F)C1 (some centres unmarked) | CDK3 | binding | – | competition with immobilised ligand | 1 µM | remaining binding | 74% |
| CC#CC(=O)N1CCC[C@H]1c1nc(-c2ccc(C(=O)Nc3ccccn3)cc2)c2c(N)nccn12 | CDK3 | enzyme activity | inhibitor | – | 1 µM | inhibition | 8% |
| CCCCC(=O)Nc1ccc(-c2ccc3ncn(CCC)c(=O)c3c2)cn1 | CDK3 | binding | – | competition with immobilised ligand | 0.5 µM | remaining binding | 93% |
| C=CC(=O)N1CCC([C@@H]2CCNc3c(C(N)=O)c(-c4ccc(Oc5ccccc5)cc4)nn32)CC1 | CDK3 | enzyme activity | inhibitor | – | 1 µM | inhibition | 8% |
| Cc1ccc(NC(=O)c2ccnc(C(F)(F)F)c2)cc1-c1cc(OCCO)nc(N2CCOCC2)c1 | CDK3 | binding | – | competition with immobilised ligand | 1 µM | remaining binding | 89% |
